Experimental data as given in ChEMBL document CHEMBL1139385, “Structural analysis of ARC-type inhibitor (ARC-1034) binding to protein kinase A catalytic subunit and rational design of bisubstrate analogue inhibitors of basophilic protein kinases” (J Med Chem, 2009).
Where a SMILES comes first, the peptide text is derived from it. [ ]: non-standard residue; d: D form. The star is where a group is joined. Adenosine(5'-uronoyl) = Nc1ncnc2c1ncn2[C@@H]1O[C@H](C(=O)*)[C@@H](O)[C@H]1O; Ahx = NCCCCCC(=O)O

Legend:
[1] = target: Maternal embryonic leucine zipper kinase (Homo sapiens) (UniProt Q14680); test: Inhibition of MELK at 100 nM relative to control
Outline: (§1)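 Activity is expressed as percent inhibition versus control incubations lacking inhibitor. Values are means of duplicate determinations.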

[2] = target: RAC-beta serine/threonine-protein kinase (Homo sapiens) (UniProt P31751); test: Inhibition of AKT2 at 100 nM relative to control; outline: as §1
[3] = target: Calcium/calmodulin-dependent protein kinase type 1D (Homo sapiens) (UniProt Q8IU85); test: Inhibition of CaMK1delta at 100 nM relative to control; outline: as §1
Chain of Calcium/calmodulin-dependent protein kinase type 1D (Homo sapiens) (Q8IU85 whole entry, looked up): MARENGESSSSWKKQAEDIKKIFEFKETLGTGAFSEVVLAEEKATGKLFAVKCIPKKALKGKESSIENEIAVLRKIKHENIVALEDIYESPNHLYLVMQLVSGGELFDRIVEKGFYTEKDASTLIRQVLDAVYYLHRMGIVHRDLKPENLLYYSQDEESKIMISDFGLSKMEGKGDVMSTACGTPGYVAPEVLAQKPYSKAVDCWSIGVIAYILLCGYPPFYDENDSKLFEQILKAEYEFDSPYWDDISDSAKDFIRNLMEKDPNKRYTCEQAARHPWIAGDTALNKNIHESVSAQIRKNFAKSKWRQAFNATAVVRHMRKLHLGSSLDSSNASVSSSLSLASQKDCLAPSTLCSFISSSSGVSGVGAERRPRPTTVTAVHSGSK

[4] = target: Serine/threonine-protein kinase D1 (Homo sapiens) (UniProt Q15139); test: Inhibition of PKCmu at 100 nM relative to control; outline: as §1
[5] = target: Serine/threonine-protein kinase D3 (Homo sapiens) (UniProt O94806); test: Inhibition of PKD3 at 100 nM relative to control; outline: as §1
[6] = target: T1, cAMP-dependent protein kinase catalytic subunit alpha (Homo sapiens, UniProt P17612); test: Binding affinity to PKA catalytic subunit alpha by fluorescence polarization assay
[7] = target: Serine/threonine-protein kinase Chk1 (Homo sapiens) (UniProt O14757); test: Inhibition of CHK1 at 100 nM relative to control; outline: as §1
[8] = target: Ribosomal protein S6 kinase alpha-2 (Homo sapiens) (UniProt Q15349); test: Inhibition of RSK3 at 100 nM relative to control; outline: as §1
[9] = target: Proto-oncogene tyrosine-protein kinase Src (Homo sapiens) (UniProt P12931); test: Inhibition of SRC at 100 nM relative to control; outline: as §1
Chain of Proto-oncogene tyrosine-protein kinase Src (Homo sapiens) (P12931 2-536 limits assumed): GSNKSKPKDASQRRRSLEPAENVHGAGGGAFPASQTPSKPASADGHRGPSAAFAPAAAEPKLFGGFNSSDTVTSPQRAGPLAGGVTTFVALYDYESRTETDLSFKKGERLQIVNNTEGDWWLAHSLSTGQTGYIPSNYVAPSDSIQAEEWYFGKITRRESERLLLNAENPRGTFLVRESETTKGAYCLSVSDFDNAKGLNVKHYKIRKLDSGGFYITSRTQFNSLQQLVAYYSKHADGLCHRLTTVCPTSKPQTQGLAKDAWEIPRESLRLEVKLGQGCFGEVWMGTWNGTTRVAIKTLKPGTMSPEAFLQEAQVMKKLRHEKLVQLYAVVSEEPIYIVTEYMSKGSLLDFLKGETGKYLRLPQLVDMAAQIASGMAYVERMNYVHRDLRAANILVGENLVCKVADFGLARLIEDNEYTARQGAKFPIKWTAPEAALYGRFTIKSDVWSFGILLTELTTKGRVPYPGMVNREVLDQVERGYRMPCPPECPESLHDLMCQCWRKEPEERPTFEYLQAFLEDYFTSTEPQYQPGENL

[10] = target: T2, RAC-gamma serine/threonine-protein kinase (Homo sapiens, UniProt Q9Y243); test: Inhibition of PKBgamma using 100 uM ATP and 30 uM TAMRA-kemptide substrate by fluorometric TLC assay
T2 sequence (Q9Y243 whole entry): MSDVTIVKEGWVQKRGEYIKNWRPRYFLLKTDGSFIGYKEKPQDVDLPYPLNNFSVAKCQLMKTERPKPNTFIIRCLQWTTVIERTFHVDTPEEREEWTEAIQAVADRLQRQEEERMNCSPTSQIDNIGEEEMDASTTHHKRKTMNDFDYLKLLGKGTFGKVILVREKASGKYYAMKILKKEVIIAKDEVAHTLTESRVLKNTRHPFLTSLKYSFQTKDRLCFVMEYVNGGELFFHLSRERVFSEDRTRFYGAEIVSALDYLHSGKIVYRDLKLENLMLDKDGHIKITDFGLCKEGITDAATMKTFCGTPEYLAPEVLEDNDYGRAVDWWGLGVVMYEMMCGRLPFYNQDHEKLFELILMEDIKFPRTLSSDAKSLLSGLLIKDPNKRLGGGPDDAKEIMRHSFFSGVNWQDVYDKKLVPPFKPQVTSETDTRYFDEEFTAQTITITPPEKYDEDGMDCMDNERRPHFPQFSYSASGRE

[11] = target: Rho-associated protein kinase 2 (Homo sapiens) (UniProt O75116); settings: 100 nM
Chain of Rho-associated protein kinase 2 (Homo sapiens) (O75116 whole entry, looked up): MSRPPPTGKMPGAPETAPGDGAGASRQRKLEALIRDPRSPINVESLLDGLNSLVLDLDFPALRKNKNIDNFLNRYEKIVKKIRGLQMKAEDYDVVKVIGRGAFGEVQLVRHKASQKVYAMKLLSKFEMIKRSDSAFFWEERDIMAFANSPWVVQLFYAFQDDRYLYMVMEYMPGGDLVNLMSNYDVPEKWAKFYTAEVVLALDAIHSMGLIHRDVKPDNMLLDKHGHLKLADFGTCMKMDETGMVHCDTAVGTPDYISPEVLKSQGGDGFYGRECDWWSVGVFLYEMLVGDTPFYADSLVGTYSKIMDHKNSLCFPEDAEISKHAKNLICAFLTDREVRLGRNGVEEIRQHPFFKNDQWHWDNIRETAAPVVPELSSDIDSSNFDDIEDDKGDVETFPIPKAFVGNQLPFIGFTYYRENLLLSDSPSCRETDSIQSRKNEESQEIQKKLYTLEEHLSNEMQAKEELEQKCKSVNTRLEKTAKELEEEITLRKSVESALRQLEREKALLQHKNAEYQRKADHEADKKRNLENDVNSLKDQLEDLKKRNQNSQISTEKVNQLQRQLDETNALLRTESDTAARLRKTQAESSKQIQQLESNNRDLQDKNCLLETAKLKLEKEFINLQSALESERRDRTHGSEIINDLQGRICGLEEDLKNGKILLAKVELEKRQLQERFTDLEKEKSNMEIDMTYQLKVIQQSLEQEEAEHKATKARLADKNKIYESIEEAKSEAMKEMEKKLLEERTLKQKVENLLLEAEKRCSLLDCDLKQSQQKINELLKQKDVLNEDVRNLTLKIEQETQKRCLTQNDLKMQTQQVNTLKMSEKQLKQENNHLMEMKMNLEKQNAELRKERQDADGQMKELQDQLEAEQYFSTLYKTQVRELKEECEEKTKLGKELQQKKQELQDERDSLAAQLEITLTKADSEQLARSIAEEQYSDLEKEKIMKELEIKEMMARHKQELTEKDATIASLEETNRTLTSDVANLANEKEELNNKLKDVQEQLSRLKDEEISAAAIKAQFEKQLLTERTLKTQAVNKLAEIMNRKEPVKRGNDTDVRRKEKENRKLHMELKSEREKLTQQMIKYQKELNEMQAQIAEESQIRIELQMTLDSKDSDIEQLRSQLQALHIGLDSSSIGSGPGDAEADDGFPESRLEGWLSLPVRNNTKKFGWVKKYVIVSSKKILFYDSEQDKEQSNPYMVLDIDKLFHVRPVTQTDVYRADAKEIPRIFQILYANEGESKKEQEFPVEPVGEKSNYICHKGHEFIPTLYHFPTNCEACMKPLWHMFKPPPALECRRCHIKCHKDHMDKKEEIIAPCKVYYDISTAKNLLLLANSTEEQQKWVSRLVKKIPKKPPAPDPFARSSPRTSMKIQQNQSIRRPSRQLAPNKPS

[12] = target: Calcium/calmodulin-dependent protein kinase type II subunit alpha (Homo sapiens) (UniProt Q9UQM7); test: Inhibition of CaMK2alpha at 100 nM relative to control; outline: as §1
[13] = target: Protein kinase C epsilon type (Homo sapiens) (UniProt Q02156); test: Inhibition of PKCepsilon at 100 nM relative to control; outline: as §1
Chain of Protein kinase C epsilon type (Homo sapiens) (Q02156 whole entry): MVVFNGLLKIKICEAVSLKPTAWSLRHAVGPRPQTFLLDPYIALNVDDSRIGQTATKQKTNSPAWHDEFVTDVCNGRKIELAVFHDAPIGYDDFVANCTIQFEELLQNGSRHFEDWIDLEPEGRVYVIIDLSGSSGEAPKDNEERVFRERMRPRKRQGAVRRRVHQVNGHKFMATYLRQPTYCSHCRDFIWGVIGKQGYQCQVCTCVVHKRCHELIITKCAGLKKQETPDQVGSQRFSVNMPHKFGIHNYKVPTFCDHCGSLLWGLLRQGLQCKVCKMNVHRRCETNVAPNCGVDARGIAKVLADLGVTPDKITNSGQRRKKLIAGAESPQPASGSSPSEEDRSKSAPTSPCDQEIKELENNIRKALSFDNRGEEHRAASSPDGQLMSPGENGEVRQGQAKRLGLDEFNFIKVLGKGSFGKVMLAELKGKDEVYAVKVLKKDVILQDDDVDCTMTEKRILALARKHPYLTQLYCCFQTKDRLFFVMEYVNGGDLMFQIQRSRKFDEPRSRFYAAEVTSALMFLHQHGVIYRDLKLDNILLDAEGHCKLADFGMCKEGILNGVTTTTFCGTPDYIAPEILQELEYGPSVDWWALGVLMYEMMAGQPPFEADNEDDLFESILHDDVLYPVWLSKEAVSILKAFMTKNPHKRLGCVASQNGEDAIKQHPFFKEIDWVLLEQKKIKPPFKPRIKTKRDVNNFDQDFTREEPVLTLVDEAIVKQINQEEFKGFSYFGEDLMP

[14] = target: Protein kinase C alpha type (Homo sapiens) (UniProt P17252); test: Inhibition of PKCalpha at 100 nM relative to control; outline: as §1
[15] = target: Ribosomal protein S6 kinase beta-1 (Homo sapiens) (UniProt P23443); test: Inhibition of p70S6K at 100 nM relative to control; outline: as §1
[16] = target: 5'-AMP-activated protein kinase subunit beta-1 (Homo sapiens) (UniProt Q9Y478); test: Inhibition of AMPKbeta1 at 100 nM relative to control; outline: as §1
[17] = target: T1, cAMP-dependent protein kinase catalytic subunit alpha; test: Inhibition of PKA catalytic subunit alpha using 100 uM ATP and 30 uM TAMRA-kemptide substrate by fluorometric TLC assay
[18] = target: Serine/threonine-protein kinase PAK 4 (Homo sapiens) (UniProt O96013); test: Inhibition of PAK4 at 100 nM relative to control; outline: as §1
[19] = target: Protein kinase C eta type (Homo sapiens) (UniProt P24723); test: Inhibition of PKCeta at 100 nM relative to control; outline: as §1
[20] = target: cAMP-dependent protein kinase catalytic subunit PRKX (Homo sapiens) (UniProt P51817); settings: 100 nM
[21] = target: Serine/threonine-protein kinase pim-2 (Homo sapiens) (UniProt Q9P1W9); test: Inhibition of PIM2 at 100 nM relative to control; outline: as §1
[22] = target: Protein kinase C delta type (Homo sapiens) (UniProt Q05655); test: Inhibition of PKCdelta at 100 nM relative to control; outline: as §1
[23] = target: Rho-associated protein kinase 2 (Bos taurus) (UniProt Q28021); test: Binding affinity to ROCK2 by fluorescence polarization assay
[24] = target: T2, RAC-gamma serine/threonine-protein kinase; settings: 100 nM
[25] = target: 5'-AMP-activated protein kinase subunit gamma-1 (Homo sapiens) (UniProt P54619); test: Inhibition of AMPKgamma1 at 100 nM relative to control; outline: as §1
[26] = target: Protein kinase C iota type (Homo sapiens) (UniProt P41743); test: Inhibition of PKCiota at 100 nM relative to control; outline: as §1
[27] = target: Protein kinase C zeta type (Homo sapiens) (UniProt Q05513); test: Inhibition of PKCzeta at 100 nM relative to control; outline: as §1
[28] = target: Protein kinase C beta type (Homo sapiens) (UniProt P05771); test: Inhibition of PKCbeta2 at 100 nM relative to control; outline: as §1
[29] = target: 5'-AMP-activated protein kinase catalytic subunit alpha-1 (Homo sapiens) (UniProt Q13131); test: Inhibition of AMPKalpha1 at 100 nM relative to control; outline: as §1
[30] = target: Serine/threonine-protein kinase Chk2 (Homo sapiens) (UniProt O96017); test: Inhibition of CHK2 at 100 nM relative to control; outline: as §1
[31] = target: Ribosomal protein S6 kinase alpha-1 (Homo sapiens) (UniProt Q15418); test: Inhibition of RSK1 at 100 nM relative to control; outline: as §1
[32] = target: Ribosomal protein S6 kinase alpha-3 (Homo sapiens) (UniProt P51812); settings: 100 nM
Chain of Ribosomal protein S6 kinase alpha-3 (Homo sapiens) (P51812 whole entry): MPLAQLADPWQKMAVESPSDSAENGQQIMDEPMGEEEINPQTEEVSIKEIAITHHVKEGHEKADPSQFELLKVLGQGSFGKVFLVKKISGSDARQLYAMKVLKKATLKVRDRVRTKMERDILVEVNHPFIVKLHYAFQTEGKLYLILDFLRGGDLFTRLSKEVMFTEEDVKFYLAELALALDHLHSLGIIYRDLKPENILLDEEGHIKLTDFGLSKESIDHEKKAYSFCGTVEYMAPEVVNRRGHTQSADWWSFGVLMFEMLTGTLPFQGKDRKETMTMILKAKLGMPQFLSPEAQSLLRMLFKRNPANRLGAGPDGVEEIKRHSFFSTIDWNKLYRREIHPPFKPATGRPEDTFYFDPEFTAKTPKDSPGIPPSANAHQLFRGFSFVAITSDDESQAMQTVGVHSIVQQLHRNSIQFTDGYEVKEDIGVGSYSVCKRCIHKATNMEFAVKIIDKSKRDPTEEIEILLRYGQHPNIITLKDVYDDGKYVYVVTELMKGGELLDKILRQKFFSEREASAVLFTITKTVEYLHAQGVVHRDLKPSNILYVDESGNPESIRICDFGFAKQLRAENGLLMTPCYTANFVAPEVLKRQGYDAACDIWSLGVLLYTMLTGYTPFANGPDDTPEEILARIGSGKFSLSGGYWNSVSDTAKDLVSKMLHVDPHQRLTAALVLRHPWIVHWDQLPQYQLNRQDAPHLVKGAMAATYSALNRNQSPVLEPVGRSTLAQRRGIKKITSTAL

[33] = target: Serine/threonine-protein kinase pim-1 (Homo sapiens) (UniProt P11309); test: Inhibition of PIM1 at 100 nM relative to control; outline: as §1
Chain of Serine/threonine-protein kinase pim-1 (Homo sapiens) (P11309 whole entry, looked up): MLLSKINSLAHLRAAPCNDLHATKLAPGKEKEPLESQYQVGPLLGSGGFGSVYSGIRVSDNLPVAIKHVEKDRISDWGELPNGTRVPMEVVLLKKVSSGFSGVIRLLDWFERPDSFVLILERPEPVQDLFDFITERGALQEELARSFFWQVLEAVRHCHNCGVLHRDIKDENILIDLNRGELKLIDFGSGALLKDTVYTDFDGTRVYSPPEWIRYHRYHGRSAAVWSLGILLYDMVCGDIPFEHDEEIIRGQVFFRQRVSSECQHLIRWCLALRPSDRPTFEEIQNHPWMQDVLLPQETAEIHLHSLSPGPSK

[34] = target: Glycogen synthase kinase-3 alpha (Homo sapiens) (UniProt P49840); test: Inhibition of GSK3alpha at 100 nM relative to control; outline: as §1
[35] = target: T1, cAMP-dependent protein kinase catalytic subunit alpha; settings: 100 nM
[36] = target: Aurora kinase A (Homo sapiens) (UniProt O14965); test: Inhibition of Aurora A at 100 nM relative to control; outline: as §1
Chain of Aurora kinase A (Homo sapiens) (O14965 whole entry): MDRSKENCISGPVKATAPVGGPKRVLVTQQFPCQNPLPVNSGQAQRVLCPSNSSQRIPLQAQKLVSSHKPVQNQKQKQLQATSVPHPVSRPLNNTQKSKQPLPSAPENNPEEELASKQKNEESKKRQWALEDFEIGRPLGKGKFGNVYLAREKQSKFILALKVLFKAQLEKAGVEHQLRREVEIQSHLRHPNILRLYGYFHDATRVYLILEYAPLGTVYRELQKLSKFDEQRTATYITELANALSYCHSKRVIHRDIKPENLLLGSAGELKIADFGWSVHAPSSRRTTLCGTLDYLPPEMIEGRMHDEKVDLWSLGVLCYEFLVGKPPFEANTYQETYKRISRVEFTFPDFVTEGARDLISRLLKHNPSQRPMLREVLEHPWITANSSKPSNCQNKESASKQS

[37] = target: Serine/threonine-protein kinase PAK 6 (Homo sapiens) (UniProt Q9NQU5); test: Inhibition of PAK6 at 100 nM relative to control; outline: as §1
[38] = target: Serine/threonine-protein kinase Sgk1 (Homo sapiens) (UniProt O00141); test: Inhibition of SGK1 at 100 nM relative to control; outline: as §1
[39] = target: cGMP-dependent protein kinase 1 (Homo sapiens) (UniProt Q13976); test: Inhibition of PKG1 at 100 nM relative to control; outline: as §1
[40] = target: cGMP-dependent protein kinase 2 (Homo sapiens) (UniProt Q13237); test: Inhibition of PKG2 at 100 nM relative to control; outline: as §1
[41] = target: Serine/threonine-protein kinase Sgk2 (Homo sapiens) (UniProt Q9HBY8); test: Inhibition of SGK2 at 100 nM relative to control; outline: as §1

For `N=C(N)NCCC[C@@H](NC(=O)[C@@H](CCCNC(=N)N)NC(=O)[C@@H](CCCNC(=N)N)NC(=O)[C@@H](CCCNC(=N)N)NC(=O)[C@@H](CCCNC(=N)N)NC(=O)[C@@H](CCCNC(=N)N)NC(=O)CCCCCNC(=O)[C@@H](CCCCN)NC(=O)CCCCCNC(=O)[C@H]1O[C@@H](n2cnc3c(N)ncnc32)[C@H](O)[C@@H]1O)C(N)=O` ({Adenosine(5'-uronoyl)-Ahx}-[dK][Ahx][dR][dR][dR][dR][dR][dR]-NH2), the inhibition [1] was 84%, the inhibition [2] was 62% and the inhibition [3] was 35%. The inhibition [4] was 54%, the inhibition [5] was 55% and the Kd [6] was under 0.5 nM. The inhibition [7] was 88%, the inhibition [8] was 99% and the inhibition [9] was 28%. It also gave an IC50 [10] of 14.6 nM, an inhibition [11] of 104% and an inhibition [12] of 5%. For the same compound, the inhibition [13] was 106%, the inhibition [14] was 94% and the inhibition [15] was 96%. It also gave an inhibition [16] of 51%, an IC50 [17] of 5.32 nM and an inhibition [18] of 81%. It also gave an inhibition [19] of 106%, an inhibition [20] of 104% and an inhibition [21] of 79%. The inhibition [22] was 97%, the Kd [23] was under 1 nM and the inhibition [24] was 87%. For the same compound, the inhibition [25] was 51%, the inhibition [26] was 34% and the inhibition [27] was 53%. For the same compound, the inhibition [28] was 94%, the inhibition [29] was 51% and the inhibition [30] was 62%. The inhibition [31] was 98%, the inhibition [32] was 104% and the inhibition [33] was 96%. The inhibition [34] was 16%, the inhibition [35] was 104% and the inhibition [36] was 10%. The inhibition [37] was 81%, the inhibition [38] was 89% and the inhibition [39] was 58%. It also gave an inhibition [40] of 16% and an inhibition [41] of 76%.
